# Screening results: PubChem, The Scripps Research Institute Molecular Screening Center
# Hits are enriched below; roughly 3.9% of the tested compounds scored in any of these assays.
# HTR2A ag – mouse HTR2A agonism via beta-arrestin recruitment; 0.66% of 360,000 active; AID 624169; CHO-K1 mHTR2A beta-arrestin complementation, luminescence; percent of 30 µM serotonin response; activation, % at 7.6 µM; P35363;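 active = activation above a run cutoff, the mean activation of all tested compounds plus 3 SD, cut at about 14% in these data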
# CHRM1 agonist – activates human CHRM1 receptor; CHO-K1 hM1, Fluo-8 calcium fluorescence, agonist mode; 0% DMSO, 100% acetylcholine EC100; activation, % at 3 µM; 0.33% of 360,000 active; AID 588814;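 active = activation above the run's mean compound activation plus 3 SD, cut at about 16% in these data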;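 also: peak over basal fluorescence ratio within a 140 s kinetic read after compound addition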
# Target sequence (P11229 whole entry, looked up): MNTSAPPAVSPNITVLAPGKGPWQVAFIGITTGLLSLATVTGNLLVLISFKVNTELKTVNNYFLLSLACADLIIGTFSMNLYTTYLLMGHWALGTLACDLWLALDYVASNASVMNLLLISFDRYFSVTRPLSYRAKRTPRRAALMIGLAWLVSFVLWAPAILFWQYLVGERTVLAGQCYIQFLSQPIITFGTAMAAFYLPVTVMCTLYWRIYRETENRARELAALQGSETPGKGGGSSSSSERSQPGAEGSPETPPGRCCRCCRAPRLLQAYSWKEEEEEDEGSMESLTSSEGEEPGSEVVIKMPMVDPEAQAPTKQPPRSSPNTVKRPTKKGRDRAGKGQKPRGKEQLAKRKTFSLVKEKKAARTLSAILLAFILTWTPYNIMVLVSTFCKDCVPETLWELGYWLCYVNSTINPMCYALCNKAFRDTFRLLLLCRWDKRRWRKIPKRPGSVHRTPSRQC
# TAAR1 antag – human TAAR1 antagonism; Q96RJ0; CHO RD-HGA16 TAAR1, Fluo-8 calcium fluorescence, antagonist; inhibition, % at 3 µM; 1.5% of 360,000 active;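 active = inhibition above a per-plate cutoff, the mean inhibition of test compounds on that plate plus 3 SD, cut at about 49% in these data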
#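 Assay system: RD-HGA16 CHO cells with stable hTAAR1 and Gα16 / Reagent: EC80 β-phenethylamine stimulus / Doses: 3 µM, single point / Timing: dye loading 75 min at 37 °C, then 30 min room temperature / Measured by: Fluo-8 intracellular calcium dye fluorescence, real-time kinetic reads / Controls: vehicle wells and EC80 agonist wells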
# CHRM1 PAM – human CHRM1 positive allosteric modulation; AID 588819; CHO-K1 hM1, Fluo-8 calcium fluorescence, ACh EC20; 0% = ACh EC20, 100% = maximal ACh; activation, % at 3 µM; 0.088% of 360,000 active; in the data active = activation above about 19%, passing the limit was not always enough
# TAAR1 ag – human TAAR1 agonism | activation, % at 3 µM | CHO RD-HGA16 TAAR1, Fluo-8 calcium fluorescence; vehicle wells 0%, saturating PEA agonist 100% | 0.99% of 360,000 active | AID 624467 | Q96RJ0;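 active = activation above the mean activation of all test compounds in the run plus 3 SD, cut at about 38% in these data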
#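 Test system: RD-HGA16 (CHO) cells co-expressing Gα16 and hTAAR1 | Doses: Single dose, 3 µM | Schedule: 17-24 h seeding, 75 min 37 °C dye, 30 min RT | Evaluation: % activation from peak over basal fluorescence ratio, DMSO-to-PEA scaled | Technique: Kinetic Fluo-8 calcium fluorescence | Benchmarks: Low control DMSO, high control PEA (EC100)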
# M1 antag – human CHRM1 antagonism | CHO-K1 hM1, Fluo-8 calcium fluorescence, ACh EC80 antagonist | P11229 | inhibition, % at 3 µM | AID 588852 | 1.3% of 360,000 active;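 active = percent inhibition above its own plate's cutoff, namely the mean of that plate's compound wells plus 3 SD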;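 also: peak over basal fluorescence ratio during 140 s after agonist addition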
# Hits are given with their value; 0 = inactive; - = no result shown.
SMILES,HTR2A ag,CHRM1 agonist,TAAR1 antag,CHRM1 PAM,TAAR1 ag,M1 antag
OC(CC#CCN1CCCC1)(c1ccccc1)c1ccccc1,0,0,0,0,0,100
CCCCc1c(-c2cccc(OC)c2)ncn1CCc1ccccc1OC,0,-,56,-,0,-
O=C(Nc1ccc(C(=O)N2CCOCC2)cc1)c1cc(-c2cccnc2)nc2ccc(Br)cc12,0,0,53,0,0,0
CCOC(=O)C1(C)CCCCCN1C(=O)c1ccc(C(F)(F)F)nc1C (stereo not drawn),0,0,0,0,0,0
CC(C)(C)c1ccc(NC(=O)COC(=O)C2(C)CC2(Cl)Cl)cc1 (stereo not drawn),0,0,52,0,0,0
NC(=NCCc1ccccc1)NS(=O)(=O)c1ccccc1F,0,0,0,0,0,0
Cc1nc2scc(-c3ccc(C(C)(C)C)cc3)c2c(=O)n1N,0,0,51,0,0,0
O=C(Nc1ccccc1)c1ccccc1O,0,0,0,0,0,0
CC(=O)C1=CCC(c2ccccc2Cl)N(S(=O)(=O)c2ccc(C)cc2)C1 (stereo not drawn),0,0,0,0,0,0
CSc1ccc(CN2CCN(Cc3ccc([N+](=O)[O-])cc3)CC2)cc1,0,0,0,0,0,41.4
Cc1cccc(NC(=S)NC(=O)CCc2ccccc2)c1C,0,0,0,0,0,0
O=C(COC(=O)c1ccc(Cl)c(S(=O)(=O)N2CCCCCC2)c1)Nc1ccccc1,0,0,53.3,0,0,0
Cc1ccccc1C(=O)N1CCC2CC1c1cc(-c3ccc(F)cc3)ccc12 (stereo not drawn),0,0,59,0,0,0
Nc1nnn(CC(=O)N/N=C/c2cccc3ccccc23)n1,0,0,0,0,0,0
CCC(C)(C#CCN1CCCCC1)OCCC#N (stereo not drawn),0,0,0,0,0,69.0
OC(COc1ccccc1Cl)CN1CCN(CC(O)COc2ccccc2Cl)CC1 (stereo not drawn),0,0,50,0,0,0
COc1ccc(C(N)c2csc(Nc3cc(Oc4ccccc4)ncn3)n2)cc1 (stereo not drawn),0,0,0,0,38.0,82.4
CCn1ccnc1CNC(=O)c1ccc2oc(C(C)C)nc2c1,0,0,0,0,0,57.4
COc1ccc(Cc2nnc(NC(=O)CSc3ccc(C)cc3)s2)cc1OC,0,61.1,86.7,0,111.6,0
Cc1cccc2c1N(CCCOc1ccc(C(C)(C)C)cc1)C(=O)C2=O,0,0,-,0,-,0
COc1ccc(CCN(C)Cc2nc(Cc3ccc(OC)c(OC)c3)no2)cc1OC,0,0,0,0,0,0
Cc1c(NS(=O)(=O)c2cccc(C(=O)N3CCC(C(N)=O)CC3)c2)c(=O)n(-c2ccccc2)n1C,0,0,0,31,0,0
O=C(Nc1ccccc1)Nc1ccc(S(=O)(=O)N2CCCCC2)cc1,0,0,0,0,50,0
COc1ccc(C(=O)CSc2nnc(-c3cccs3)n2-c2ccccc2)cc1,0,0,0,0,0,0
CCOc1ccc(C2Nc3ccccc3NC3=C2C(=O)CC(C)(C)C3)cc1OC (stereo not drawn),0,0,0,0,0,0
SMILES,HTR2A ag,CHRM1 agonist,TAAR1 antag,CHRM1 PAM,TAAR1 ag,M1 antag
CCc1ccc(OC2(C)CCN(Cc3ccccc3OC(F)F)C2)cc1 (stereo not drawn),0,0,0,0,0,0
COc1ccc(S(=O)(=O)Nc2ccc(N3CCOCC3)cc2)cc1,0,0,0,0,0,0
CC1(C)CC(NCCN2CCN(C3=CC(=C(C#N)C#N)CC(C)(C)C3)CC2)=CC(=C(C#N)C#N)C1,0,0,0,0,0,0
CN(C)Cc1cc(C(C)(C)c2ccccc2)ccc1O,0,0,0,0,0,43
O=C(CN1CCCCC1)N1N=C(c2cccs2)CC1c1cccs1 (stereo not drawn),0,0,0,0,0,97
CCN(CC)S(=O)(=O)c1ccc(Cl)c(NC(=O)COc2ccc(OC)cc2)c1,0,0,57.6,0,0,0
CS(=O)(=O)N1CCN(C(=O)c2cc(-c3cccnc3)nc3ccc(Br)cc23)CC1,0,0,0,0,0,0
O=C(COC(=O)/C=C/c1cccc(C(F)(F)F)c1)NC(=O)NCc1ccccc1,0,0,0,0,0,0
COCCNCC(=O)N1c2ccccc2Sc2ccccc21,0,0,0,0,0,90.0
COc1ccc(C(=O)Nc2ccc(Cl)c(S(=O)(=O)Nc3ccccc3OC)c2)cc1,0,0,0,0,0,0
COc1ccccc1NC(=O)c1ccc(NC(=O)COC(=O)C(C)C)cc1,0,0,0,0,0,0
COc1ccc(NC(=O)CCc2nnc3ccc(NCc4ccco4)nn23)cc1,0,0,0,25.5,0,0
Cc1ccc(N(C)S(=O)(=O)c2ccc3c(c2)CC(C)N3C(=O)C2CC2)cc1 (stereo not drawn),0,0,49,0,0,0
CCN(c1ccccc1)S(=O)(=O)c1ccc(Cl)c(NC(=O)CNCc2ccccc2OC)c1,0,0,55.5,0,0,0
Cc1occc1C(=O)/C(C#N)=C/c1ccc(O)c(Br)c1,0,0,0,0,0,0
Cc1cccc2sc(N(CCCN(C)C)C(=O)c3ccc(S(=O)(=O)N4CCc5ccccc5C4)cc3)nc12,0,0,0,0,39.0,0
Cc1nn(CC(=O)N2CCc3ccccc3C2)c(C)c1Cl,0,0,0,0,0,0
C[C@H](CO)N1C[C@H](C)[C@@H](CN(C)Cc2ccccc2C(=O)O)OCc2cnnn2CCCC1=O,0,0,0,0,0,0
Nc1cc(=O)[nH]c(SCC(=O)N2CCC(Cc3ccccc3)CC2)n1,0,0,0,0,0,0
COc1ccc(CN2CCN(Cc3ccc(C)cc3)CC2)c(OC)c1,0,0,0,0,0,0
c1ccc2c(c1)CCN(c1ncnc3c1[nH]c1ccccc13)C2,0,0,58.2,0,0,43.3
CCN1CCN(c2nc3c(C)cccn3c(=O)c2/C=C(\C#N)C(=O)NC)CC1,0,0,0,0,0,0
CN(C)c1ccc(C=c2c3cc(O)ccc3n3c2cc(-c2ccccc2)[n+]3C)cc1,0,0,0,0,0,0
CCOc1ccc(N=C2NC(=O)S/C2=C\c2ccc(Cl)cc2)cc1,0,0,0,0,0,0
Cc1ccccc1CN1CCN(CC2CC3C=CC2C3)CC1 (stereo not drawn),0,0,0,0,0,54.0
CC1(Cc2ccccc2Cl)C(=O)Nc2cc(-c3ccccc3Cl)ccc21 (stereo not drawn),0,0,50.9,0,0,0
